Laboratory results: ChEMBL document CHEMBL4346727, “Synthesis and pharmacological evaluation of novel N-Mannich bases derived from 5,5-diphenyl and 5,5-di(propan-2-yl)imidazolidine-2,4-dione core” (Bioorg Med Chem Lett, 2019)
The source made the active and inactive calls. Unless noted, no cut-off for these calls is given here.

Legend:
[1] = Neurotoxicity in ip dosed CD1 mouse and measured after 4 hrs by rotarod test; format: toxicity, organism-based; conditions: in vivo
How it was run: (§1)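 Mice dosed intraperitoneally at 30, 100 and 300 mg/kg, then tested on the rotarod at 0.5 h and 4 h. The value recorded is the minimum dose at which neurotoxicity appeared. A dash means no neurotoxicity at the top dose of 300 mg/kg.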

[2] = Neurotoxicity in ip dosed CD1 mouse and measured after 0.5 hrs by rotarod test; format: toxicity, organism-based; conditions: in vivo; how it was run: as §1
Mus musculus [3] = test: Anticonvulsant activity in CD1 mouse assessed as protection against subcutaneous pentylenetetrazole-induced seizures at 300 mg/kg, ip and measured after 0.5 hrs; format: functional, organism-based
How it was run: (§2)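 Mice were screened after intraperitoneal doses of 30, 100 and 300 mg/kg in the maximal electroshock and subcutaneous pentylenetetrazole tests, examined at 0.5 and 4 h. The value recorded is the minimum dose showing activity. No activity up to 300 mg/kg is scored as absent.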

Mus musculus [4] = test: Anticonvulsant activity in ip dosed CD1 mouse assessed as protection against 50 mA current-induced seizure and measured after 4 hrs by maximal electroshock seizure test; format: functional; conditions: read-out: MED; how it was run: as §2
Mus musculus [5] = test: Anticonvulsant activity in ip dosed CD1 mouse assessed as protection against 50 mA current-induced seizure and measured after 0.5 hrs by maximal electroshock seizure test; format: functional; conditions: read-out: MED; how it was run: as §2
Mus musculus [6] = test: Anticonvulsant activity in ip dosed CD1 mouse assessed as time to peak effect on protection against 50 mA current-induced seizures; format: functional
How it was run: (§3)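 Median effective doses were quantified in the maximal electroshock, subcutaneous pentylenetetrazole and 6 Hz tests after intraperitoneal dosing in mice or oral dosing in rats, at the time of peak effect. ED50 values are reported with ranges in parentheses.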

Mus musculus [7] = test: Anticonvulsant activity in ip dosed CD1 mouse assessed as time to peak effect on protection against subcutaneous pentylenetetrazole-induced seizures; format: functional; how it was run: as §3
Mus musculus [8] = test: Anticonvulsant activity in ip dosed CD1 mouse assessed as time to peak effect on protection against 32 mA current-induced seizure by 6 Hz psychomotor seizure test; format: functional; how it was run: as §3
[9] = Neurotoxicity in ip dosed CD1 mouse assessed as time to peak effect by rotarod test; format: toxicity, organism-based; conditions: in vivo
Rattus norvegicus [10] = test: Anticonvulsant activity in po dosed Sprague-Dawley rat assessed as time to peak effect on protection against 150 mA current-induced seizures; format: functional; how it was run: as §3
Rattus norvegicus [11] = test: Anticonvulsant activity in po dosed Sprague-Dawley rat assessed as time to peak effect on protection against subcutaneous pentylenetetrazole-induced seizures; format: functional
Rattus norvegicus [12] = test: Anticonvulsant activity in po dosed Sprague-Dawley rat assessed as time to peak effect on protection against 32 mA current-induced seizure by 6 Hz psychomotor seizure test; format: functional
[13] = Neurotoxicity in po dosed Sprague-Dawley rat assessed as time to peak effect by rotarod test; format: toxicity, organism-based; conditions: in vivo
Mus musculus [14] = test: Anticonvulsant activity in ip dosed CD1 mouse assessed as protection against subcutaneous pentylenetetrazole-induced seizures; format: functional; how it was run: as §3
Rattus norvegicus [15] = test: Anticonvulsant activity in po dosed Sprague-Dawley rat assessed as protection against subcutaneous pentylenetetrazole-induced seizures; format: functional
Mus musculus [16] = test: Anticonvulsant activity in ip dosed CD1 mouse assessed as protection against 32 mA current-induced seizure by 6 Hz psychomotor seizure test; format: functional; how it was run: as §3
[17] = Neurotoxicity in po dosed Sprague-Dawley rat model by rotarod test; format: toxicity, organism-based; conditions: in vivo
How it was run: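 Rats dosed orally; neurotoxicity scored on the rotarod. Screening used a fixed 30 mg/kg, with animals checked at 0.25, 0.5, 1, 2, 4 and 6 h; the reading is the number of four rats showing neurotoxicity. In quantitative runs, a median toxic dose (TD50, mg/kg) was determined after oral dosing at the time of peak effect.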

[18] = Protection index, ratio of TD50 for neurotoxicity in po dosed Sprague-Dawley rat by rotarod test to ED50 for anticonvulsant activity in po dosed Sprague-Dawley rat by maximal electroshock seizure test; format: toxicity, organism-based; conditions: in vivo, read-out: Ratio TD50/ED50
[19] = Protection index, ratio of TD50 for neurotoxicity in ip dosed CD1 mouse by rotarod test to ED50 for anticonvulsant activity in ip dosed CD1 mouse by maximal electroshock seizure test; format: toxicity, organism-based; conditions: in vivo, read-out: Ratio TD50/ED50
Mus musculus [20] = test: Anticonvulsant activity in CD1 mouse assessed as protection against subcutaneous pentylenetetrazole-induced seizures at 300 mg/kg, ip and measured after 4 hrs; format: functional, organism-based; how it was run: as §2
Mus musculus [21] = test: Anticonvulsant activity in ip dosed CD1 mouse assessed as protection against subcutaneous pentylenetetrazole-induced seizures and measured after 4 hrs; format: functional; conditions: CD1, 4 h, read-out: MED; how it was run: as §2
[22] = Neurotoxicity in ip dosed CD1 mouse model by rotarod test; format: toxicity, organism-based; conditions: in vivo
[23] = Protection index, ratio of TD50 for neurotoxicity in ip dosed CD1 mouse by rotarod test to ED50 for anticonvulsant activity in ip dosed CD1 mouse model of subcutaneous PTZ-induced seizures; format: toxicity, organism-based; conditions: in vivo, read-out: Ratio TD50/ED50
Mus musculus [24] = test: Anticonvulsant activity in CD1 mouse assessed as protection against 50 mA current-induced seizure at 300 mg/kg, ip and measured after 0.5 hrs by maximal electroshock seizure test; format: functional, organism-based; how it was run: as §2
Mus musculus [25] = test: Anticonvulsant activity in CD1 mouse assessed as protection against 50 mA current-induced seizure at 300 mg/kg, ip and measured after 4 hrs by maximal electroshock seizure test; format: functional, organism-based; how it was run: as §2
[26] = Neurotoxicity in CD1 mouse at 300 mg/kg, ip and measured after 4 hrs hrs by rotarod test; format: toxicity, organism-based; conditions: in vivo; how it was run: as §1
Mus musculus [27] = test: Potency index, ratio of phenytoin ED50 to compound ED50 for anticonvulsant activity protection against subcutaneous pentylenetetrazole-induced seizures in ip dosed CD1 mouse; format: functional
Rattus norvegicus [28] = test: Anticonvulsant activity in Sprague-Dawley rat assessed as protection against 150 mA current-induced seizure at 30 mg/kg, po measured after 15 mins by maximal electroshock seizure test; format: functional, organism-based
How it was run: (§4)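 Rats received 30 mg/kg orally and were given maximal electroshock at 0.25, 0.5, 1, 2, 4 and 6 h. Read-out is the number of rats protected out of four.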

[29] = Neurotoxicity in Sprague-Dawley rat at 30 mg/kg, po measured after 6 hrs hr by rotarod test; format: toxicity, organism-based; conditions: in vivo
How it was run: (§5)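 Rats given one oral dose of 30 mg/kg and tested on the rotarod at 0.25, 0.5, 1, 2, 4 and 6 h.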

[30] = Neurotoxicity in Sprague-Dawley rat at 30 mg/kg, po measured after 4 hr by rotarod test; format: toxicity, organism-based; conditions: in vivo; how it was run: as §5
[31] = Neurotoxicity in Sprague-Dawley rat at 30 mg/kg, po measured after 2 hr by rotarod test; format: toxicity, organism-based; conditions: in vivo; how it was run: as §5
[32] = Neurotoxicity in Sprague-Dawley rat at 30 mg/kg, po measured after 1 hr by rotarod test; format: toxicity, organism-based; conditions: in vivo; how it was run: as §5
[33] = Neurotoxicity in Sprague-Dawley rat at 30 mg/kg, po measured after 30 mins by rotarod test; format: toxicity, organism-based; conditions: in vivo, 0.5 h; how it was run: as §5
[34] = Neurotoxicity in Sprague-Dawley rat at 30 mg/kg, po measured after 15 mins by rotarod test; format: toxicity, organism-based; conditions: in vivo, 0.25 h; how it was run: as §5
Rattus norvegicus [35] = test: Anticonvulsant activity in Sprague-Dawley rat assessed as protection against 150 mA current-induced seizure at 30 mg/kg, po measured after 4 hrs by maximal electroshock seizure test; format: functional, organism-based; how it was run: as §4
Rattus norvegicus [36] = test: Anticonvulsant activity in Sprague-Dawley rat assessed as protection against 150 mA current-induced seizure at 30 mg/kg, po measured after 2 hrs by maximal electroshock seizure test; format: functional, organism-based; how it was run: as §4
Rattus norvegicus [37] = test: Anticonvulsant activity in Sprague-Dawley rat assessed as protection against 150 mA current-induced seizure at 30 mg/kg, po measured after 1 hr by maximal electroshock seizure test; format: functional, organism-based; how it was run: as §4
Rattus norvegicus [38] = test: Anticonvulsant activity in Sprague-Dawley rat assessed as protection against 150 mA current-induced seizure at 30 mg/kg, po measured after 30 mins by maximal electroshock seizure test; format: functional, organism-based; how it was run: as §4
[39] = Neurotoxicity in CD1 mouse at 300 mg/kg, ip and measured after 0.5 hrs by rotarod test; format: toxicity, organism-based; conditions: in vivo; how it was run: as §1
[40] = Neurotoxicity in CD1 mouse at 50 mg/kg, ip measured after 1 hr by rotarod test; conditions: in vivo
[41] = Neurotoxicity in CD1 mouse at 50 mg/kg, ip measured after 2 hrs by rotarod test; conditions: in vivo
[42] = Neurotoxicity in CD1 mouse at 50 mg/kg, ip measured after 4 hrs by rotarod test; conditions: in vivo
[43] = Neurotoxicity in CD1 mouse at 50 mg/kg, ip measured after 15 mins by rotarod test; conditions: in vivo, 0.25 h
[44] = Neurotoxicity in CD1 mouse at 50 mg/kg, ip measured after 30 mins by rotarod test; conditions: in vivo, 0.5 h
Mus musculus [45] = test: Anticonvulsant activity in CD1 mouse assessed as protection against 32 mA current-induced seizure at 50 mg/kg, ip measured after 4 hrs by 6 Hz psychomotor seizure test

SMILES | minimal neurotoxic dose [2] | MED (Mus musculus [3]) | minimal effective dose (Mus musculus [4]) | minimal effective dose (Mus musculus [5]) | Time (Mus musculus [6]) | Time (Mus musculus [7]) | Time (Mus musculus [8]) | Time [9] | ED50 (Mus musculus [14]) | Activity (Mus musculus [20]) | Activity (Mus musculus [24]) | Activity [26] | Activity (Rattus norvegicus [28]) | Activity [30] | Activity [31] | Activity [32] | Activity [33] | Activity [34] | Activity (Rattus norvegicus [35]) | Activity (Rattus norvegicus [38]) | other results
O=C1NC(=O)C(c2ccccc2)(c2ccccc2)N1 [PHENYTOIN] | 100 mg/kg | inactive | 30 mg/kg | 30 mg/kg | 1 h | 1 h | 1 h | 1 h | > 500 mg/kg | inactive |  |  |  |  |  |  |  |  |  |  | MTC [1]: 100 mg/kg; Time (Rattus norvegicus [10]): 1 h; Time (Rattus norvegicus [11]): 1 h; Time (Rattus norvegicus [12]): 1 h; Time [13]: 1 h; ED50 (Rattus norvegicus [15]): > 500 mg/kg; ED50 (Mus musculus [16]): > 60 mg/kg; TD50 [17]: > 1000 mg/kg; selectivity ratio [18]: > 35.6; selectivity ratio [19]: 7.27
CC(C)C1(C(C)C)NC(=O)N(CN2CCN(CCc3ccccc3)CC2)C1=O | 300 mg/kg | inactive |  |  | 4 h | 4 h | 4 h | 4 h | 89.4 mg/kg |  | inactive | Non-Toxic |  |  |  |  |  |  |  |  | minimal effective dose (Mus musculus [21]): 100 mg/kg; TD50 [22]: > 200 mg/kg; selectivity ratio [23]: > 2.23; Activity (Mus musculus [25]): inactive; Ratio ED50 (Mus musculus [27]): 5.5
CC(C)C1(C(C)C)NC(=O)N(CN2CCN(c3ccccc3)CC2)C1=O |  | inactive | 300 mg/kg |  |  |  |  |  |  | inactive | inactive | Non-Toxic | inactive | Non-Toxic | Non-Toxic | Non-Toxic | Non-Toxic | Non-Toxic | inactive | inactive | Activity [29]: Non-Toxic; Activity (Rattus norvegicus [36]): inactive; Activity (Rattus norvegicus [37]): inactive; Activity [39]: Non-Toxic
O=C1NC(c2ccccc2)(c2ccccc2)C(=O)N1CN1CCN(CCc2ccccc2)CC1 |  | inactive | 30 mg/kg | 100 mg/kg |  |  |  |  |  | inactive |  | Non-Toxic | inactive | Non-Toxic | Non-Toxic | Non-Toxic | Non-Toxic | Non-Toxic | inactive | Active | Activity [39]: Non-Toxic; Activity [40]: Non-Toxic; Activity [41]: Non-Toxic; Activity [42]: Non-Toxic; Activity [43]: Non-Toxic; Activity [44]: Non-Toxic; Activity (Mus musculus [45]): Active
